Active and inactive are the calls of the source. The rule behind the calls is not given here.
How the values were obtained:
[1] = system: A549; test: Drug uptake in human A549 cells at 1 uM incubated for 1 hr measured 8 hrs post-wash out by LC-MS analysis; type: ADME, cell-based; conditions: a549, 1 h
Outline: (§1)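 A549 cells plated 24 h, then exposed 1 h at 37 °C to 1 μM compound (0.1% DMSO final), assayed immediately or 8 h after three washes with fresh medium. Ethanol extraction at 4 °C, extract dried, redissolved, quantified by LC−MS against 50 nM–5 μM calibration (LOQ 50 nM, LOD 20 nM).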

[2] = system: A549; test: Drug uptake in human A549 cells at 1 uM after 1 hr by LC-MS analysis; type: ADME, cell-based; conditions: a549, 1 h; outline: as §1
[3] = Chemical stability of the compound assessed as compound remaining at 1 uM after 1 hr at pH 7.4 in the presence of cysteamine; type: physicochemical; conditions: buffer, read-out: Stability
Outline: (§2)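 Test compound (1 μM) in PBS pH 7.4 with freshly prepared thiol (DTT, GSH, NAC or cysteamine, 2 mM), incubated 1 h at 37 °C; parent remaining quantified by LC−UV and LC−ESI-MS, mean ± SD, n = 3.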

[4] = Chemical stability of the compound assessed as compound remaining at 1 uM after 1 hr at pH 7.4 in the presence of NAC; type: physicochemical; conditions: buffer, read-out: Stability; outline: as §2
[5] = Drug degradation of the compound assessed as thiol-conjugate formation at 1 uM up to 24 hrs at pH 7.4 in the presence of GSH; type: physicochemical; conditions: buffer, pH 7.4, 24 h
Outline: (§3)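 Conjugate formation checked by HPLC−UV and HPLC−ESI-MS after adding freshly prepared thiol (2 mM; cysteamine, NAC, DTT or reduced GSH) to PBS pH 7.4 holding compound at 1 μM, 37 °C; sampled up to 24 h.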

[6] = Chemical stability of the compound in 0.01 M PBS buffer assessed as compound remaining at 1 uM after 24 hrs at pH 7.4; type: physicochemical; conditions: read-out: Stability
Outline: (§4)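 Buffer stability at pH 7.4 or pH 9.0, compound at 1 μM, 37 °C for 24 h; percentage of parent left measured by LC−UV and LC−ESI-MS, mean ± SD, n = 3.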

[7] = Drug degradation of the compound assessed as thiol-conjugate formation at 1 uM up to 24 hrs at pH 7.4 in the presence of cysteamine; type: physicochemical; conditions: buffer, pH 7.4, 24 h; outline: as §3
[8] = Drug degradation of the compound assessed as thiol-conjugate formation at 1 uM up to 24 hrs at pH 7.4 in the presence of DTT; type: physicochemical; conditions: buffer, pH 7.4, 24 h; outline: as §3
[9] = Drug degradation of the compound assessed as thiol-conjugate formation at 1 uM up to 24 hrs at pH 7.4 in the presence of NAC; type: physicochemical; conditions: buffer, pH 7.4, 24 h; outline: as §3
[10] = Chemical stability of the compound in 0.01 M borate buffer assessed as compound remaining at 1 uM after 24 hrs at pH 9; type: physicochemical; conditions: read-out: Stability; outline: as §4
[11] = Metabolic stability in rat plasma assessed as compound remaining at 1 uM after 24 hrs; type: ADME, cell-free; conditions: read-out: Stability
Outline: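 Incubation of compound (1 μM) in 80% (v/v) rat plasma at 37 °C for 24 h; parent remaining determined by LC−UV and LC−ESI-MS, mean ± SD, n = 3.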

[12] = Chemical stability of the compound assessed as compound remaining at 1 uM after 1 hr at pH 7.4 in the presence of DTT; type: physicochemical; conditions: buffer, read-out: Stability; outline: as §2
[13] = system: A549; test: Drug metabolism in human A549 cell lysate assessed as N-(4-(3-bromophenylamino)quinazolin-6-yl)acrylamide-cysteine adduct level at 10 uM after 1 hr by HPLC-HRMS analysis; type: ADME, cell-based; conditions: a549, 1 h
Outline: (§5)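 A549 cells grown 2 days, lysed by freeze/thaw; lysate pre-spiked with 2 mM cysteine, compound added from fresh DMSO stock to 10 μM final, 37 °C. Aliquots at 0, 1 and 4 h quenched with double volume acetonitrile, centrifuged, analysed by LC−HRMS in positive ion mode.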

[14] = system: A549; test: Prodrug conversion in human A549 cell lysate assessed as N-(4-(3-bromophenylamino)quinazolin-6-yl)acrylamide level at 10 uM after 1 hr by HPLC-HRMS analysis; type: ADME, cell-based; conditions: a549, 1 h; outline: as §5
[15] = biological target: T1, Receptor tyrosine-protein kinase erbB-2 (Homo sapiens, UniProt P04626); test: Inhibition of ErbB2 up to 10 uM by time-resolved fluorometry
[16] = Chemical stability of the compound assessed as compound remaining at 1 uM after 1 hr at pH 7.4 in the presence of GSH; type: physicochemical; conditions: buffer, read-out: Stability; outline: as §2
[17] = system: NCI-H1975; test: Antiproliferative activity against gefitinib-resistant human NCI-H1975 cells expressing EGFR T790M mutant after 3 days by MTT assay; type: functional, cell-based; conditions: NCI-H1975, 72 h
[18] = biological target: T2, Epidermal growth factor receptor (Homo sapiens, UniProt P00533); conditions: A549, at 1 µM
[19] = biological target: T2, Epidermal growth factor receptor; conditions: A549, at 1 µM; remark: listed apart in the source
[20] = system: NCI-H1975; test: Ratio of gefitinib IC50 to compound IC50 for human NCI-H1975 cells; type: functional
[21] = biological target: T2, Epidermal growth factor receptor; test: Inhibition of human recombinant EGFR using Ulight-CAGAGAIETDKEYYTVKD as substrate after 15 mins by time-resolved fluorimetric analysis
[22] = biological target: T1, Receptor tyrosine-protein kinase erbB-2; test: Inhibition of ErbB2 by time-resolved fluorometry
[23] = system: Epidermal growth factor receptor (Homo sapiens), P00533 [T790M]; test: (§6) Inhibition of EGFR T790M mutant autophosphorylation in human NCI-H1975 cells after 1 hr by Western blot analysis; type: cell-based
[24] = biological target: Epidermal growth factor receptor (Homo sapiens, UniProt P00533, T790M); test: as §6; type: cell-based
Chain of Epidermal growth factor receptor (Homo sapiens, UniProt P00533, T790M) (P00533 whole entry T790M): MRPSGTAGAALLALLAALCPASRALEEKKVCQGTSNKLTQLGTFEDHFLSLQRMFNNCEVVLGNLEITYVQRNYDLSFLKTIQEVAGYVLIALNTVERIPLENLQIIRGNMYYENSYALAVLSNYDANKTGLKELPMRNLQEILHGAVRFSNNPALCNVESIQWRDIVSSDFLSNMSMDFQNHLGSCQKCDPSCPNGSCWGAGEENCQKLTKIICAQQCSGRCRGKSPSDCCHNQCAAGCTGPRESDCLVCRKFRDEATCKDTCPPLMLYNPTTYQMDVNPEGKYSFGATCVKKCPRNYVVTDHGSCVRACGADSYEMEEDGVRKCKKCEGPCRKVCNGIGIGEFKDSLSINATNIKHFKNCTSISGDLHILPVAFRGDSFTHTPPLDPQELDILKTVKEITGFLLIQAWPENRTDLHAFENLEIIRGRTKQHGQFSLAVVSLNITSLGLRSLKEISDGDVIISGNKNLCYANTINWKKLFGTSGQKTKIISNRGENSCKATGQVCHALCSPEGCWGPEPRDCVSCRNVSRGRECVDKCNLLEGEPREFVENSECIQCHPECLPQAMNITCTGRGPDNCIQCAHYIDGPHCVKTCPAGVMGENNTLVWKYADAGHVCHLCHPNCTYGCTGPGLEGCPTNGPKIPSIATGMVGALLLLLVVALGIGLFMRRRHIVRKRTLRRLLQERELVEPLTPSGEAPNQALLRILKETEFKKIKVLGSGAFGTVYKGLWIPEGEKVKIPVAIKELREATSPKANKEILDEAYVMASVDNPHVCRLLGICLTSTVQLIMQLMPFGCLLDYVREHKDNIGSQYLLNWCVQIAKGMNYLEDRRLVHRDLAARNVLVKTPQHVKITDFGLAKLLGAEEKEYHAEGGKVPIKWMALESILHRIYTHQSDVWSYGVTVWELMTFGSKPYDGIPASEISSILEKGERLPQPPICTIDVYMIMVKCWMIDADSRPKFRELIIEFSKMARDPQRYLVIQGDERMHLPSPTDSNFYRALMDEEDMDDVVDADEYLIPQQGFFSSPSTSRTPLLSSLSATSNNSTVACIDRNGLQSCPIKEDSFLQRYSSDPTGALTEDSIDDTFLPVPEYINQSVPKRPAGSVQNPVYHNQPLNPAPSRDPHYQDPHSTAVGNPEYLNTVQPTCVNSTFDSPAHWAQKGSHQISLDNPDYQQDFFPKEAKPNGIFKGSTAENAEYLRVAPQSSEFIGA

T1 sequence (P04626 whole entry): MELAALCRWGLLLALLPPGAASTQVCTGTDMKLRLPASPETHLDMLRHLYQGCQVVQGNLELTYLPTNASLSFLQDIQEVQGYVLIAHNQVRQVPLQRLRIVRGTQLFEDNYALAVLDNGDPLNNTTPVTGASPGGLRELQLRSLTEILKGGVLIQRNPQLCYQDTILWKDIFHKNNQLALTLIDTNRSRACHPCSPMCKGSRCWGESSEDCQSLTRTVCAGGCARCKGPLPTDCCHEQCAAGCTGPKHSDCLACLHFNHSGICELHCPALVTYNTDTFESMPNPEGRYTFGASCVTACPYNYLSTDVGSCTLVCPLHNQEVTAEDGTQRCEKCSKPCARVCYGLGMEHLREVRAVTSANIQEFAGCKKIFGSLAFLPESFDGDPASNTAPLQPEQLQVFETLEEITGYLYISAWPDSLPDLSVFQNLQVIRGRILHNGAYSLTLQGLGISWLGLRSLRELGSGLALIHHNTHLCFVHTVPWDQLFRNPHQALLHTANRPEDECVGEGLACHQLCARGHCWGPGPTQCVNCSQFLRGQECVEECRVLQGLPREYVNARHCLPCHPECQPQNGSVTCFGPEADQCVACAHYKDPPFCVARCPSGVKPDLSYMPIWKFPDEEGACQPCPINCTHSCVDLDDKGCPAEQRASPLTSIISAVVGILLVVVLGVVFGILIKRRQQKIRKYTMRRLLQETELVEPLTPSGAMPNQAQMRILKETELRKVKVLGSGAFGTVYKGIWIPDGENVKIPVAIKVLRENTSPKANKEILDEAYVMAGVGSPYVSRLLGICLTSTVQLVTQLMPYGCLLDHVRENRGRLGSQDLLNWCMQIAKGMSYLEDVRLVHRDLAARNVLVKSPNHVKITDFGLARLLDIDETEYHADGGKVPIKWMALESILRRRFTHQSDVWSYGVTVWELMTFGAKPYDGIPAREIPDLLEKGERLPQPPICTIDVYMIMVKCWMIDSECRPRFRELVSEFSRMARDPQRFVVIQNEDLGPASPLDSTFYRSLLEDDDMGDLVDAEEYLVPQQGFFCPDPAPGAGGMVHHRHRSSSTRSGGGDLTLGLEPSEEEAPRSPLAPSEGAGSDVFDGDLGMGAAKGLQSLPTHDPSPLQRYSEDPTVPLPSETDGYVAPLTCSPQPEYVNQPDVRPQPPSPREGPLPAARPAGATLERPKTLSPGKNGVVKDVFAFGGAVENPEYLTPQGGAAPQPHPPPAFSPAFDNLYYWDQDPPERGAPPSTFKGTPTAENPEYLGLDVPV
T2 sequence (P00533 whole entry): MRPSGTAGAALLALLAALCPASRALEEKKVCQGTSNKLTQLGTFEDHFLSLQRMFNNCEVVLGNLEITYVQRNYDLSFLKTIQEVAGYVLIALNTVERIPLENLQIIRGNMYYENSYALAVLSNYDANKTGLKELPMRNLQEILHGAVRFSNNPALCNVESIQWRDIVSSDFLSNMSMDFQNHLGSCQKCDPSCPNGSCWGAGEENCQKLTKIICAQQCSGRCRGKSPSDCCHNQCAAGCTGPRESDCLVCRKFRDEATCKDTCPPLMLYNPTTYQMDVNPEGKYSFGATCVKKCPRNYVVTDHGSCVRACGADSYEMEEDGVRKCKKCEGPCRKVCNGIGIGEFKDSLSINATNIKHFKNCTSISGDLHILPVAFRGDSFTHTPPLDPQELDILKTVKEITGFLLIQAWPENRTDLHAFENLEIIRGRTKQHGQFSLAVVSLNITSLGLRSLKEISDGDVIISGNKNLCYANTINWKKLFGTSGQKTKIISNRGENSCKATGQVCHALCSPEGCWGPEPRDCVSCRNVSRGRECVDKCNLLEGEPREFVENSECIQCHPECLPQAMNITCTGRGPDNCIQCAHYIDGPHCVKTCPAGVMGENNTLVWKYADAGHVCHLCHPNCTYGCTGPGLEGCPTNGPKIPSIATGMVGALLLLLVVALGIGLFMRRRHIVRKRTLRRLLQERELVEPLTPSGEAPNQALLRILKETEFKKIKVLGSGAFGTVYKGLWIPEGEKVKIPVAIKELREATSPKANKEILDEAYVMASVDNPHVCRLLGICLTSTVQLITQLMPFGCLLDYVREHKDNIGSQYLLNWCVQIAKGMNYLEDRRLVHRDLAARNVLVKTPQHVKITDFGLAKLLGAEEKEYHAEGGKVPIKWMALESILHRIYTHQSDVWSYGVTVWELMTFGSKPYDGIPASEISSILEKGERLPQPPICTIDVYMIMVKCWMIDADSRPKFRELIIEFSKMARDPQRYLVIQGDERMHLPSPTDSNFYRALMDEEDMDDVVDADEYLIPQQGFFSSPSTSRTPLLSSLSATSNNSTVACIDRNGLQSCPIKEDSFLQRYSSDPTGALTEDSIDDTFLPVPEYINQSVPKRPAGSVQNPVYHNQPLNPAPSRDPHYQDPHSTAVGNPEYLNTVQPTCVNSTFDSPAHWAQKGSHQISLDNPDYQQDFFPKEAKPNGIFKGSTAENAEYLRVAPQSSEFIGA
Chain of Epidermal growth factor receptor (Homo sapiens), P00533 [T790M] (P00533 whole entry T790M): as the sequence (P00533 whole entry T790M) above

What does the source list for `CN(C)CCC(=O)Nc1ccc2ncnc(Nc3cccc(Br)c3)c2c1`?
Drug uptake [1]: Not Active; Drug uptake [2]: 0.05 nmol/mg; remaining at 1 h, 1 µM [3]: 100%; remaining at 1 h, 1 µM [4]: 100%; Drug degradation [5]: Not Active; remaining at 24 h, 1 µM [6]: 97.5%; Drug degradation [7]: Not Active; Drug degradation [8]: Not Active; Drug degradation [9]: Not Active; remaining at 24 h, 1 µM [10]: 77%; remaining at 24 h, 1 µM [11]: 98.7%; remaining at 1 h, 1 µM [12]: 99.2%; Drug metabolism [13]: Active; Drug metabolism [14]: Active; inhibition [15]: inactive; remaining at 1 h, 1 µM [16]: 101%

For `CCOc1cc2ncnc(Nc3ccc(F)c(Cl)c3)c2cc1NC(=O)CCN(C)C`, which IC50 [17] is on record?
The IC50 was 2210 nM.

And the inhibition [18]?
The inhibition was 98%.

What about the inhibition [19] of the same compound?
Its inhibition is 100%.

And the “Ratio IC50” value [20]?
The value was 3.

And the IC50 [21]?
Its IC50 is 0.27 nM.

Which Drug uptake [1] does the source give for `C=CC(=O)Nc1ccc2ncnc(Nc3cccc(Br)c3)c2c1` here?
Its Drug uptake is “Not Active”.

What about the Drug uptake [2] of the same compound?
Its Drug uptake is “Not Active”.

And the remaining at 1 h, 1 µM [3]?
The remaining at 1 h, 1 µM was 20.1%.

And the remaining at 1 h, 1 µM [4]?
Its remaining at 1 h, 1 µM is 85.6%.

What about the Drug degradation [5] of the same compound?
The Drug degradation was “Active”.

And the remaining at 24 h, 1 µM [6]?
The remaining at 24 h, 1 µM was 102%.

What about the Drug degradation [7] of the same compound?
The Drug degradation was “Active”.

What about the Drug degradation [9] of the same compound?
The Drug degradation was “Active”.

What about the remaining at 24 h, 1 µM [10] of the same compound?
The remaining at 24 h, 1 µM was 105%.

What about the remaining at 24 h, 1 µM [11] of the same compound?
The remaining at 24 h, 1 µM was 21.8%.

And the remaining at 1 h, 1 µM [12]?
Its remaining at 1 h, 1 µM is 100%.

And the remaining at 1 h, 1 µM [16]?
Its remaining at 1 h, 1 µM is 63.8%.

What does the source list for `CCOc1cc2ncc(C#N)c(Nc3ccc(F)c(Cl)c3)c2cc1NC(=O)CCN(C)C`?
IC50 [17]: 2370 nM; inhibition [18]: 88%; inhibition [19]: 67%; IC50 [21]: 0.68 nM

Which IC50 [17] does the source give for `CCOc1cc2ncc(C#N)c(Nc3ccc(F)c(Cl)c3)c2cc1NC(=O)CCN1CCOCC1` here?
The IC50 was 3930 nM.

And the inhibition [18]?
Its inhibition is 86%.

What about the inhibition [19] of the same compound?
The inhibition was 48%.

And the IC50 [21]?
Its IC50 is 2.02 nM.

With `C=CC(=O)Nc1cc2c(Nc3ccc(F)c(Cl)c3)c(C#N)cnc2cc1OCC` as the compound, how does the IC50 [17] read?
Its IC50 is 3570 nM.

What about the inhibition [18] of the same compound?
Its inhibition is 92%.

And the inhibition [19]?
Its inhibition is 33%.

And the IC50 [21]?
Its IC50 is 1.46 nM.

What does the source list for `C=CC(=O)Nc1cc2c(Nc3ccc(F)c(Cl)c3)ncnc2cc1OCC`?
IC50 [17]: 1620 nM; inhibition [18]: 96%; inhibition [19]: 99%; IC50 [21]: 0.18 nM

With `CCOc1cc2ncc(C#N)c(Nc3ccc(OCc4ccccn4)c(Cl)c3)c2cc1NC(=O)CCN1CCOCC1` as the compound, how does the IC50 [17] read?
Its IC50 is 2760 nM.

What about the inhibition [18] of the same compound?
The inhibition was 48%.

What about the inhibition [19] of the same compound?
Its inhibition is 39%.

And the IC50 [21]?
The IC50 was 37.5 nM.

For `CCOc1cc2ncc(C#N)c(Nc3ccc(OCc4ccccn4)c(Cl)c3)c2cc1NC(=O)CCN1CCCCC1`, which IC50 [17] is on record?
The IC50 was 710 nM.

What about the IC50 [22] of the same compound?
Its IC50 is 980 nM.

And the inhibition [18]?
Its inhibition is 71%.

What about the inhibition [19] of the same compound?
The inhibition was 58%.

What about the “Ratio IC50” value [20] of the same compound?
The value was 11.

And the inhibition [23]?
Its inhibition is “Dose-dependent effect”.

And the IC50 [24]?
Its IC50 is 150 nM.

What about the IC50 [21] of the same compound?
The IC50 was 24.8 nM.

Which IC50 [17] does the source give for `CCOc1cc2ncc(C#N)c(Nc3ccc(OCc4ccccn4)c(Cl)c3)c2cc1NC(=O)CCN(C)C` here?
The IC50 was 2030 nM.

What about the IC50 [22] of the same compound?
Its IC50 is 970 nM.

What about the inhibition [18] of the same compound?
The inhibition was 61%.

And the inhibition [19]?
The inhibition was 59%.

And the IC50 [21]?
Its IC50 is 12.5 nM.

Which IC50 [17] does the source give for `CCOc1cc2ncc(C#N)c(Nc3ccc(F)c(Cl)c3)c2cc1NC(=O)CCN1CCCCC1` here?
Its IC50 is 2730 nM.

What about the inhibition [18] of the same compound?
The inhibition was 92%.

What about the inhibition [19] of the same compound?
Its inhibition is 82%.

And the IC50 [21]?
Its IC50 is 2.21 nM.

For `O=C(CCN1CCCCC1)Nc1ccc2ncnc(Nc3cccc(Br)c3)c2c1`, which IC50 [17] is on record?
Its IC50 is 6670 nM.

What about the inhibition [18] of the same compound?
Its inhibition is 95%.

And the inhibition [19]?
The inhibition was 93%.

What about the IC50 [21] of the same compound?
The IC50 was 0.27 nM.

Which Drug uptake [1] does the source give for `Nc1ccc2ncnc(Nc3cccc(Br)c3)c2c1` here?
The Drug uptake was “Not Active”.

And the Drug uptake [2]?
Its Drug uptake is 0.105 nmol/mg.

What does the source list for `CCOc1cc2ncnc(Nc3ccc(F)c(Cl)c3)c2cc1NC(=O)CCN1CCOCC1`?
IC50 [17]: 2110 nM; inhibition [18]: 97%; inhibition [19]: 97%; Ratio IC50 [20]: 3; IC50 [21]: 0.29 nM

Which IC50 [17] does the source give for `CCOc1cc2ncnc(Nc3ccc(F)c(Cl)c3)c2cc1NC(=O)CCN1CCCCC1` here?
The IC50 was 1610 nM.

What about the inhibition [18] of the same compound?
Its inhibition is 98%.

What about the inhibition [19] of the same compound?
Its inhibition is 92%.

And the “Ratio IC50” value [20]?
Its value is 3.

What about the IC50 [21] of the same compound?
Its IC50 is 0.51 nM.

Which IC50 [17] does the source give for `CN(C)CCC(=O)N(C)c1ccc2ncnc(Nc3cccc(Br)c3)c2c1` here?
The IC50 was 13600 nM.

What about the inhibition [18] of the same compound?
Its inhibition is 47%.

And the inhibition [19]?
Its inhibition is 10%.

What about the IC50 [21] of the same compound?
Its IC50 is 17.4 nM.

For `O=C(CCN1CCOCC1)Nc1ccc2ncnc(Nc3cccc(Br)c3)c2c1`, which IC50 [17] is on record?
The IC50 was greater than 20000 nM.

And the inhibition [18]?
Its inhibition is 98%.

What about the inhibition [19] of the same compound?
Its inhibition is 91%.

What about the IC50 [21] of the same compound?
The IC50 was 0.51 nM.

— ChEMBL document CHEMBL2029270, “Irreversible inhibition of epidermal growth factor receptor activity by 3-aminopropanamides” (J Med Chem, 2012)
